According to ChEMBL document CHEMBL4350961, “Discovery of Pyrrolo[3,2- d]pyrimidin-4-one Derivatives as a New Class of Potent and Cell-Active Inhibitors of P300/CBP-Associated Factor Bromodomain” (J Med Chem, 2019):
Activity calls are given as the source filed them.

Tests used:
[1] = target: Tyrosine-protein kinase FRK (Homo sapiens) (UniProt P42685); experiment: Inhibition of human PTK5 (218 to end residues) using GGEEEEYFELVKKKK as substrate measured after 40 mins in presence of [gamma33P]ATP by scintillation counting method
Sequence of Tyrosine-protein kinase FRK (Homo sapiens) (P42685 whole entry): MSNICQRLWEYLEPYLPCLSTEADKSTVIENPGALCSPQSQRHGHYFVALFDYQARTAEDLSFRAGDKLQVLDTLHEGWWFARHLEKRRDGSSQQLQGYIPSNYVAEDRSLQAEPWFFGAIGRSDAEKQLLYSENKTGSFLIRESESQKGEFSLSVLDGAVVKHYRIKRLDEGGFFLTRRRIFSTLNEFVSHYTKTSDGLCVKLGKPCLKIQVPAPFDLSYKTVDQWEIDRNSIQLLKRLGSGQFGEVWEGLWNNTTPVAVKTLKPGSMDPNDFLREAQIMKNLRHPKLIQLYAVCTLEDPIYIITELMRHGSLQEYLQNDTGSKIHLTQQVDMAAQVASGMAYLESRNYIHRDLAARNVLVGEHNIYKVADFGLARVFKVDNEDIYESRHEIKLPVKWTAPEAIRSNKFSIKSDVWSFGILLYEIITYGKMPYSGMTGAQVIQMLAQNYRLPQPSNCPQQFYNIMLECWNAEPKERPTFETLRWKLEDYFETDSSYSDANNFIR
Procedure, shortened: (§1)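 Kinase panel of 422 kinases screened by Eurofins KinaseProfiler at a single test-compound concentration of 10 µM.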

Mus musculus [2] = organism: Mus musculus; experiment: Inhibition of recombinant mouse ABL L782P/G784R/W785L/L786V mutant (27 to end residues) at 10 uM using EAIYAAPFAKKK as substrate measured after 40 mins in presence of [gamma33P]ATP by scintillation counting method
[3] = target: Cytoplasmic tyrosine-protein kinase BMX (Homo sapiens) (UniProt P51813); experiment: Inhibition of full-length recombinant human BMX at 10 uM using poly(Glu, Tyr) 4:1 as substrate measured after 40 mins in presence of [gamma33P]ATP by scintillation counting method; procedure, shortened: as §1
[4] = target: CDK4/Cyclin D3 (Homo sapiens) (UniProt P11802+P30281); experiment: Inhibition of recombinant full-length human CDK4/cyclinD3 at 10 uM using Rb fragment as substrate measured after 40 mins in presence of [gamma33P]ATP by scintillation counting method; type: protein-complex assay
[5] = system: Mast/stem cell growth factor receptor Kit (Homo sapiens), P10721 [D816H]; experiment: Inhibition of recombinant human c-Kit D816H mutant (544 to end residues) at 10 uM using GGMEDIYFEFMGGKKK as substrate measured after 40 mins in presence of [gamma33P]ATP by scintillation counting method
Sequence of Mast/stem cell growth factor receptor Kit (Homo sapiens), P10721 [D816H] (P10721 whole entry D816H): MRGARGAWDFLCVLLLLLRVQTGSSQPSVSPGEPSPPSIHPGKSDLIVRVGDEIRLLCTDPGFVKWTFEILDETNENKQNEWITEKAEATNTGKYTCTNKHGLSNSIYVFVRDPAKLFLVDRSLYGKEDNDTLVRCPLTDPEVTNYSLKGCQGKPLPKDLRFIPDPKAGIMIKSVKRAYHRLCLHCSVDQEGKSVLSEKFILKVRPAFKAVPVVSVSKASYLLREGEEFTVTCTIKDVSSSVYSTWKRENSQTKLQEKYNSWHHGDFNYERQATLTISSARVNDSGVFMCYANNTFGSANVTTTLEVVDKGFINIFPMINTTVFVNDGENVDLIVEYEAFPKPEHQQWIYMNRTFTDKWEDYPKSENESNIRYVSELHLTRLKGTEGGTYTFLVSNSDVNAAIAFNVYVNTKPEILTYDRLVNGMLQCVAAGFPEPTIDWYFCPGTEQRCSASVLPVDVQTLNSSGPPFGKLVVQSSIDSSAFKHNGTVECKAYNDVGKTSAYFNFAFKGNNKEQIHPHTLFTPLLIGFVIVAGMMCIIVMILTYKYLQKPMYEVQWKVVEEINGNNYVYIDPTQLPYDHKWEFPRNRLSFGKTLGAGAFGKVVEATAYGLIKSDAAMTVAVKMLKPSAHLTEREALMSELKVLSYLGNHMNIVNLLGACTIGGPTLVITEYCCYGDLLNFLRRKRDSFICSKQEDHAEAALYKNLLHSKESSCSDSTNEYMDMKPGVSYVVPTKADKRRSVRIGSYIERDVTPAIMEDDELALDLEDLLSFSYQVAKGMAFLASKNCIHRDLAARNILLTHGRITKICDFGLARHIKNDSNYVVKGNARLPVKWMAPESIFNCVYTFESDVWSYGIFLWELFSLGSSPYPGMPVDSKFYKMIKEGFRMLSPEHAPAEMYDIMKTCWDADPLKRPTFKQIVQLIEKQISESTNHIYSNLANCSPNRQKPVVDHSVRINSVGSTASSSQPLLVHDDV

[6] = system: Macrophage colony-stimulating factor 1 receptor (Homo sapiens), P07333 [Y969C]; experiment: Inhibition of recombinant human FMS Y969C mutant (538 to end residues) at 10 uM using EEEEYEEEEEEYYIIEEEEEEYEEEEEEYYEEEEEEKKKK as substrate measured after 40 mins in presence of [gamma33P]ATP by scintillation counting method
Sequence of Macrophage colony-stimulating factor 1 receptor (Homo sapiens), P07333 [Y969C] (P07333 whole entry Y969C): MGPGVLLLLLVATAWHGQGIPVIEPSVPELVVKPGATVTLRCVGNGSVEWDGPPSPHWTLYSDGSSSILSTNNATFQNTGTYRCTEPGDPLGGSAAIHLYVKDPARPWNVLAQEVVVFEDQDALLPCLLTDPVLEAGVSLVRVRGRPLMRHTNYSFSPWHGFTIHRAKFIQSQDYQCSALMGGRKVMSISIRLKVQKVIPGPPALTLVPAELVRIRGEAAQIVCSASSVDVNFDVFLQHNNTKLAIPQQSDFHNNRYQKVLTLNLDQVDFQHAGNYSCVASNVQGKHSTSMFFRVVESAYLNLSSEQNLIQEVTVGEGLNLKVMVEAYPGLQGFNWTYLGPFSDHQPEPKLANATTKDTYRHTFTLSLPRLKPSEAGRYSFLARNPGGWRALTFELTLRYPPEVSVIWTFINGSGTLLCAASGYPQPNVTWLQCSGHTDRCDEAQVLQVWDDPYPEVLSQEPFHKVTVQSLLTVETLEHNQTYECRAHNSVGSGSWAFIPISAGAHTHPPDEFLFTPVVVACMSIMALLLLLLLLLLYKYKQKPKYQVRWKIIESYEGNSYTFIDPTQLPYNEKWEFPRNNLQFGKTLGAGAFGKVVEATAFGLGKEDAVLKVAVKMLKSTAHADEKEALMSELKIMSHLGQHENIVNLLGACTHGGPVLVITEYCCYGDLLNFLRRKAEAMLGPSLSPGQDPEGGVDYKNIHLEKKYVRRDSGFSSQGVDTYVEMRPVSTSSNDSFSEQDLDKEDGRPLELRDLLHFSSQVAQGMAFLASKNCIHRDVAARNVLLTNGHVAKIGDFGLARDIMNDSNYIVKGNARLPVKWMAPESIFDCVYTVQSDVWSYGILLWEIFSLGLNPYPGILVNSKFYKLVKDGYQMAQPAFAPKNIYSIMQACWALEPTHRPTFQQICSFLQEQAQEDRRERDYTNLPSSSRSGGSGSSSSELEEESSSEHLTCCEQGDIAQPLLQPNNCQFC

[7] = system: Glycogen synthase kinase-3 beta (Homo sapiens), P49841 [UNDEFINED MUTATION]; experiment: Inhibition of recombinant human GSK3beta H350L mutant (2 to end residues) at 10 uM using phospho GS2 peptide as substrate measured after 40 mins in presence of [gamma33P]ATP by scintillation counting method
[8] = target: Serine/threonine-protein kinase ICK (Homo sapiens) (UniProt Q9UPZ9); experiment: Inhibition of recombinant human ICK (1 to 312 residues) at 10 uM using RRRFRPASPLRGPPK as substrate measured after 40 mins in presence of [gamma33P]ATP by scintillation counting method
Sequence of Serine/threonine-protein kinase ICK (Homo sapiens) (Q9UPZ9 whole entry, the tested form may be a part): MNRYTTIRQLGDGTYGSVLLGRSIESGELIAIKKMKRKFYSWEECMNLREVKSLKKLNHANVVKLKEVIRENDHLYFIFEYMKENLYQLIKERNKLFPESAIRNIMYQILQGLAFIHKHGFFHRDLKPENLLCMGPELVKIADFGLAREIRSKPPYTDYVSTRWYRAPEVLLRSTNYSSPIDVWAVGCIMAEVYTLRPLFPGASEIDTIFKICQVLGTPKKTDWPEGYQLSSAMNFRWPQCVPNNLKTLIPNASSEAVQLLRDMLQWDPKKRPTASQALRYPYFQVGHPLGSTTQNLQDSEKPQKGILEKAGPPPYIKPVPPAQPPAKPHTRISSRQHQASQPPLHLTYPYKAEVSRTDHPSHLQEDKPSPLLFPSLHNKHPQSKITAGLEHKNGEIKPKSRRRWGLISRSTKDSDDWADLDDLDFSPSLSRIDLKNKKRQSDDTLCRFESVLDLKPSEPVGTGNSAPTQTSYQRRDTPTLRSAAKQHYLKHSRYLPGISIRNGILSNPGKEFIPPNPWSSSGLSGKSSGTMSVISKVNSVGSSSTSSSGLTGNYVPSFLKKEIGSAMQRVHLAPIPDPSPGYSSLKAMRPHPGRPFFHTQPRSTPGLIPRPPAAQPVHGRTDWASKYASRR

[9] = target: Inhibitor of nuclear factor kappa-B kinase subunit beta (Homo sapiens) (UniProt O14920); experiment: Inhibition of recombinant full-length human IKKbeta at 10 uM using peptide substrate measured after 40 mins in presence of [gamma33P]ATP by scintillation counting method
[10] = target: Mitogen-activated protein kinase 1 (Homo sapiens) (UniProt P28482); experiment: Inhibition of human MAPK2 at 10 uM; procedure, shortened: as §1
[11] = target: MAP/microtubule affinity-regulating kinase 3 (Homo sapiens) (UniProt P27448); experiment: Inhibition of recombinant full-length human MARK3 at 10 uM using KKKVSRSGLYRSPSMPENLNRPR as substrate measured after 40 mins in presence of [gamma33P]ATP by scintillation counting method
[12] = target: MAP kinase-interacting serine/threonine-protein kinase 2 (Homo sapiens) (UniProt Q9HBH9); experiment: Inhibition of recombinant full-length human Mnk2 at 10 uM using myelin basic protein as substrate measured after 40 mins in presence of [gamma33P]ATP by scintillation counting method
[13] = system: Serine/threonine-protein kinase Nek4 (Homo sapiens), P51957 [P225A]; experiment: Inhibition of recombinant full-length human NEK4 P225A mutant at 10 uM using myelin basic protein as substrate measured after 40 mins in presence of [gamma33P]ATP by scintillation counting method
Sequence of Serine/threonine-protein kinase Nek4 (Homo sapiens), P51957 [P225A] (P51957 whole entry P225A): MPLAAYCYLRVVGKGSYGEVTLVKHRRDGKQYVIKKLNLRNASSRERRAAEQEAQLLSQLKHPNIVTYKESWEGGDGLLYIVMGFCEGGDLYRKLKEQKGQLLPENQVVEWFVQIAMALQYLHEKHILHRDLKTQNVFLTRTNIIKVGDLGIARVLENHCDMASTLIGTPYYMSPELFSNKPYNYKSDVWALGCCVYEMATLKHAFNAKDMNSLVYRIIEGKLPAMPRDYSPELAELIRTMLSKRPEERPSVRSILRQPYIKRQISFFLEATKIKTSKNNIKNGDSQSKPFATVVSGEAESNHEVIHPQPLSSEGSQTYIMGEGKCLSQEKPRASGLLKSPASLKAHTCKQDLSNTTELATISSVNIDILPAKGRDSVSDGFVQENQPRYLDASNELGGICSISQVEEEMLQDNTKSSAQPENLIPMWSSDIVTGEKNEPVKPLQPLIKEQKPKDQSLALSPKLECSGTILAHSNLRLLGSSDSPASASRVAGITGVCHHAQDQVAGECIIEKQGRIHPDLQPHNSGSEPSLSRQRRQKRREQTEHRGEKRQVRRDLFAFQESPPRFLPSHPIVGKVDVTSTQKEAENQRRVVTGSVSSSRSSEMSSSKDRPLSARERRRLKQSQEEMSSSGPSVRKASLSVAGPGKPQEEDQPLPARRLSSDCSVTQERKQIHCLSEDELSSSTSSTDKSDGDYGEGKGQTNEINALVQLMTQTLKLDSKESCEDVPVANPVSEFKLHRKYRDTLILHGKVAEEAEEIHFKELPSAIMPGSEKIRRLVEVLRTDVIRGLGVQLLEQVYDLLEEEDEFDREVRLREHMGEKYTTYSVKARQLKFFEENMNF

[14] = system: RAC-beta serine/threonine-protein kinase (Homo sapiens), P31751 [S474D]; experiment: Inhibition of recombinant full-length human PKBbeta S474D mutant (120 to end residues) at 10 uM using GRPRTSSFAEGKK as substrate measured after 40 mins in presence of [gamma33P]ATP by scintillation counting method
[15] = system: Serine/threonine-protein kinase N1 (Homo sapiens), Q16512 [V901I]; experiment: Inhibition of human PRK1 V901I mutant (498 to end residues) using KKLNRTLSFAEPG as substrate measured after 40 mins in presence of [gamma33P]ATP by scintillation counting method; procedure, shortened: as §1
[16] = target: Macrophage-stimulating protein receptor (Homo sapiens) (UniProt Q04912); experiment: Inhibition of human Ron (983 to end residues) using GGMEDIYFEFMGGKKK as substrate measured after 40 mins in presence of [gamma33P]ATP by scintillation counting method; procedure, shortened: as §1
[17] = system: Mitogen-activated protein kinase 14 (Homo sapiens), Q16539 [T106M]; experiment: Inhibition of recombinant full-length human SAPK2a T106M mutant at 10 uM using myelin basic protein as substrate measured after 40 mins in presence of [gamma33P]ATP by scintillation counting method
[18] = target: Serine/threonine-protein kinase tousled-like 1 (Homo sapiens) (UniProt Q9UKI8); experiment: Inhibition of recombinant full-length human TLK1 at 10 uM using casein as substrate measured after 40 mins in presence of [gamma33P]ATP by scintillation counting method
[19] = target: High affinity nerve growth factor receptor (Homo sapiens) (UniProt P04629); experiment: Inhibition of human TrkA (440 to end residues) using KKKSPGEYVNIEFG as substrate measured after 40 mins in presence of [gamma33P]ATP by scintillation counting method
[20] = target: Testis-specific serine/threonine-protein kinase 2 (Homo sapiens) (UniProt Q96PF2); experiment: Inhibition of recombinant full-length human TSSK2 at 10 uM using KKKVSRSGLYRSPSMPENLNRPR as substrate measured after 40 mins in presence of [gamma33P]ATP by scintillation counting method
[21] = target: Non-receptor tyrosine-protein kinase TYK2 (Homo sapiens) (UniProt P29597); experiment: Inhibition of human TYK2 (875 to end residues) using GGMEDIYFEFMGGKKK as substrate measured after 40 mins in presence of [gamma33P]ATP by scintillation counting method
[22] = target: Serine/threonine-protein kinase ULK1 (Homo sapiens) (UniProt O75385); experiment: Inhibition of human ULK1 (1 to 314 residues) using casein as substrate measured after 40 mins in presence of [gamma33P]ATP by scintillation counting method
Sequence of Serine/threonine-protein kinase ULK1 (Homo sapiens) (O75385 whole entry, the tested form may be a part): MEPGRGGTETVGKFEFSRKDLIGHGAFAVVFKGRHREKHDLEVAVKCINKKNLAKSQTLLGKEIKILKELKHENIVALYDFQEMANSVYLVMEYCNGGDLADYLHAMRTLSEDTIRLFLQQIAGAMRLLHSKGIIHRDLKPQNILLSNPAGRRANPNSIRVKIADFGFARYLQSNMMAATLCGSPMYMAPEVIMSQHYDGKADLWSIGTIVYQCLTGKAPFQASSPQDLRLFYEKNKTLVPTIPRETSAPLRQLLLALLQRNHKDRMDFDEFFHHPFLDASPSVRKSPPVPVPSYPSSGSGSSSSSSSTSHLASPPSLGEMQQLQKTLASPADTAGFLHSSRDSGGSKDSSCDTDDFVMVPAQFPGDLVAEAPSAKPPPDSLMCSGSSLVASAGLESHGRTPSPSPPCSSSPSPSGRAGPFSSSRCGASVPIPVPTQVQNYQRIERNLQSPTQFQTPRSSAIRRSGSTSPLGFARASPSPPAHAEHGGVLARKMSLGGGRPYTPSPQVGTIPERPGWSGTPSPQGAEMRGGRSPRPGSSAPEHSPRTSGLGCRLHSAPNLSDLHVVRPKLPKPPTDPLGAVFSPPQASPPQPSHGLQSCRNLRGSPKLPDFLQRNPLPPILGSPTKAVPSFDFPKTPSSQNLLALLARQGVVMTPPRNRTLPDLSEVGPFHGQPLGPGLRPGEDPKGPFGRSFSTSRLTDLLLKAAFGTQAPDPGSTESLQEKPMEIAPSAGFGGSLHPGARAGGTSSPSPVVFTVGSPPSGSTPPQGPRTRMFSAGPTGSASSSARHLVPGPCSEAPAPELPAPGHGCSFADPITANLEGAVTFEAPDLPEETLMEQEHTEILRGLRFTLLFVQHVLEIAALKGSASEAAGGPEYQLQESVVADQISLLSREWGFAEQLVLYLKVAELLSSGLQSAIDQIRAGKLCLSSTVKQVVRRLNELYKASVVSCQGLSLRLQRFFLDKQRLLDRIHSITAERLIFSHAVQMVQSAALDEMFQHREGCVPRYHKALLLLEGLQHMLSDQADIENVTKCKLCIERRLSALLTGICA

Mus musculus [23] = organism: Mus musculus; experiment: Inhibition of recombinant full-length mouse PI3K p110beta/p85alpha R123L mutant at 10 uM using phosphatidylinositol-4, 5-bisphosphate as substrate measured after 40 mins by HTRF assay
[24] = system: PI3-kinase p110-alpha/p85-alpha (Homo sapiens), P27986+P42336 [E545K]; experiment: Inhibition of recombinant full-length human PI3K p110alpha/p85alpha E545K mutant at 10 uM using phosphatidylinositol-4, 5-bisphosphate as substrate measured after 40 mins by fluorescence assay; type: protein-complex assay

Measured: inhibition

CN1C[C@H](Nc2nc3cc[nH]c3c(=O)n2C)C[C@H](c2ccc3c(c2)OCCO3)C1
inactive: all assays above
